pIC50: −log10 of the molar value. Activity calls are given as the source filed them. The rule behind the calls is not given here.
What was measured:
[1] = target: T1, Hypoxia-inducible factor 1-alpha (Homo sapiens, UniProt Q16665); assay: Inhibition of hypoxia-induced HIF1 alpha transcriptional activity in human HeLa cells transfected with luciferase reporter containing of HRE assessed as reduction in luciferase activity incubated for 1 hrs under normoxic condition followed by incubation under hypoxic condition for 24 hrs by luciferase reporter gene assay; format: cell-based
[2] = target: T1, Hypoxia-inducible factor 1-alpha; assay: Inhibition of hypoxia-induced HIF1 alpha transcriptional activity in human HeLa cells assessed as HIF1alpha protein level incubated for 1 hrs under normoxic condition followed by incubation under hypoxic condition for 24 hrs by Western blotting analysis; format: cell-based; conditions: time 25.0 hrs
[3] = target: T1, Hypoxia-inducible factor 1-alpha; assay: Inhibition of hypoxia-induced HIF1 alpha transcriptional activity in human HeLa cells at 3 uM incubated for 1 hrs under normoxic condition followed by incubation under hypoxic condition for 24 hrs by quantitative RT-PCR analysis; format: cell-based; conditions: time 25.0 hrs
[4] = target: T1, Hypoxia-inducible factor 1-alpha; assay: Inhibition of hypoxia-induced HIF1 alpha transcriptional activity in human HeLa cells assessed as reduction in CA9 mRNA level at 3 uM incubated for 1 hrs under normoxic condition followed by incubation under hypoxic condition for 24 hrs by quantitative RT-PCR analysis; format: cell-based; conditions: time 25.0 hrs
[5] = target: T1, Hypoxia-inducible factor 1-alpha; assay: Inhibition of hypoxia-induced HIF1 alpha transcriptional activity in human HeLa cells assessed as reduction in VEGF mRNA level at 3 uM incubated for 1 hrs under normoxic condition followed by incubation under hypoxic condition for 24 hrs by quantitative RT-PCR analysis; format: cell-based; conditions: time 25.0 hrs
[6] = target: ATP synthase F(1) complex subunit beta, mitochondrial (Homo sapiens) (UniProt P06576); assay: Competitive binding affinity to ATP5B in human HeLa cell mitochondrial fraction in presence of KUSC-5051 by LC-MS/MS analysis; conditions: Mitochondria
Outline: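 HeLa S3 lysate fractionated into debris (1 mg/mL), mitochondrial (0.8 mg/mL) and cytosol (0.6 mg/mL) fractions. Fractions incubated with DMSO or 300 μM competitor, with or without 30 μM photoaffinity probe, 1 h at 37 °C, then UV 365 nm for 30 min. Click labeling, NeutrAvidin enrichment, SDS-PAGE. The ~60 kDa band was trypsin-digested 12 h at 37 °C for LC-MS/MS, with confirmation by anti-ATP5B western blot.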

[7] = target: ATP synthase F(1) complex catalytic subunit beta, mitochondrial (Bos taurus) (UniProt P00829); assay: Inhibition of ATP5B in bovine heart mitochondrial solution assessed as complex V activity at 10 to 100 nM incubated for 2 hrs by spectrophotometry; conditions: Mitochondria, dose 10-100 nM
Outline: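 Complex V activity measured in bovine heart mitochondria solution with ATP synthase. Compound at 10 and 100 nM; DMSO 1.0% vehicle; oligomycin 12.6 μM as positive control. Incubated 2 h at 25 °C, monitoring absorbance at 340 nm for NADH consumption. n = 3; representative of three experiments; Student's t-test.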

[8] = system: HeLa; assay: Inhibition of mitochondrial complex V in human HeLa cells assessed as reduction in oxygen consumption rate at 0.1 to 1 uM for 1.5 hrs cells pretreated with FCCP/antimycin A/rotenone by XF mito stress test assay; format: cell-based; conditions: dose 0.1-1 µM
Outline: (§1)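 HeLa cells at 80–90% confluency equilibrated 1.5 h at 37 °C without CO₂. OCR recorded at baseline and after sequential injections: compound (0.1, 1, 10 μM) or oligomycin 0.5 μM, then FCCP 0.5 μM, then rotenone/antimycin A (0.5 μM each). Seahorse XF analyzer; n = 6, mean ± SEM.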

[9] = system: HeLa S3; assay: Cytotoxicity against human HeLa S3 cells assessed as reduction in cell viability incubated for 72 hrs by cell proliferation assay; format: functional, cell-based; conditions: HeLa S3, 72 h
Outline: (§2)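 Cells seeded at 1.5 × 10³ per well and grown 24 h, then exposed to solvent or serial dilutions of test compound for 72 h. Viability read with Cell Counting Kit-8. Triplicate wells (n = 3); representative of two independent experiments.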

[10] = system: HT-1080; assay: Cytotoxicity against human HT-1080 cells assessed as reduction in cell viability incubated for 72 hrs by cell proliferation assay; format: functional, cell-based; conditions: HT-1080, 72 h; outline: as §2
[11] = system: HeLa; assay: Inhibition of mitochondrial complex V in human HeLa cells assessed as reduction in oxygen consumption rate at 0.1 to 1 uM for 1.5 hrs by XF mito stress test assay; format: cell-based; conditions: dose 0.1-1 µM; outline: as §1
[12] = Drug localization in mitochondria of human HeLa cells at 1 uM incubated for 3 hrs by MitoTracker Red CMXRos and Hoechst 33342 staining based assay; format: ADME
Outline: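 HeLa cells exposed 3 h to 1 μM BODIPY-FL fluorescent probe. MitoTracker Red CMXRos (100 nM) and Hoechst 33342 (10 μM) added, then cells fixed and imaged by fluorescence microscopy.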

[13] = target: ATP synthase F(1) complex catalytic subunit beta, mitochondrial (Bos taurus) (UniProt P00829); assay: Inhibition of ATP5B in bovine heart mitochondrial solution assessed as complex V activity at 12.6 nM incubated for 2 hrs by spectrophotometry; conditions: Mitochondria
Outline: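 Bovine heart mitochondria solution used as the ATP synthase (complex V) source. Compound was incubated 2 h at 25 °C with DMSO at 1.0%. Activity followed as consumption of supplemented NADH by absorbance at 340 nm on a spectrophotometer. Oligomycin was the positive control. n = 3; representative of three independent experiments; Student's t-test.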

pIC50 [1]	SMILES	further results
4.35	O=C(Nc1ccccc1Br)c1ccn(Cn2cc([N+](=O)[O-])cn2)n1	
5.92	CCC(=O)Nc1cnn(Cn2ccc(C(=O)Nc3ccc(C(F)(F)F)cc3)n2)c1	inhibition [2]: Dose-Dependent Effect; inhibition [3]: Active; inhibition [4]: Active; inhibition [5]: Active; Activity [6]: Active; inhibition [7]: Active; inhibition [8]: Active; pIC50 [9]: 4.46; pIC50 [10]: 6.22; inhibition [11]: Active
5.26	CC(=O)Nc1cnn(Cn2ccc(C(=O)Nc3ccc(C(F)(F)F)cc3)n2)c1	
4.68	CC(C)c1ccc(NC(=O)c2ccn(Cn3cc([N+](=O)[O-])cn3)n2)cc1	
4.46	O=C(Nc1cccc(Br)c1)c1ccn(Cn2cc([N+](=O)[O-])cn2)n1	
5.92	CCCNc1cnn(Cn2ccc(C(=O)Nc3ccc(C(F)(F)F)cc3)n2)c1	
4.48	O=C(Nc1cccc(C(F)(F)F)c1)c1ccn(Cn2cc([N+](=O)[O-])cn2)n1	
4.46	O=C(Nc1ccc(Cl)cc1Cl)c1ccn(Cn2cc([N+](=O)[O-])cn2)n1	
4.89	O=C(Nc1ccc(Cl)c(Cl)c1)c1ccn(Cn2cc([N+](=O)[O-])cn2)n1	
5.16	CC(C)C(=O)Nc1cnn(Cn2ccc(C(=O)Nc3ccc(C(F)(F)F)cc3)n2)c1	
4.55	O=C(Nc1ccc(F)cc1)c1ccn(Cn2cc([N+](=O)[O-])cn2)n1	
4.74	O=C(Nc1ccc(Br)cc1)c1ccn(Cn2cc([N+](=O)[O-])cn2)n1	
4.70	O=C(Nc1ccc(Cl)cc1)c1ccn(Cn2cc([N+](=O)[O-])cn2)n1	
4.74	O=C(Nc1ccc(C(F)(F)F)cc1)c1ccn(Cn2cc([N+](=O)[O-])cn2)n1	
4.09	O=C(Nc1ccc(F)cc1F)c1ccn(Cn2cc([N+](=O)[O-])cn2)n1	

The remaining lines, values behind:

SMILES	pIC50 [1]	further results
COc1ccc(NC(=O)c2ccn(Cn3cc([N+](=O)[O-])cn3)n2)cc1	< 4.00	
O=C(Nc1ccc(Br)cc1)c1ccn(Cn2ccc([N+](=O)[O-])c2)n1	4.57	
O=C(Nc1ccccc1O)c1ccn(Cn2cc([N+](=O)[O-])cn2)n1	< 4.00	
O=C(Nc1ccc(Br)cc1)c1ccn(Cn2ccnc2)n1	4.47	
Cc1cc(C)n2c1C=C1C=C(CCC(=O)Nc3cnn(Cn4ccc(C(=O)Nc5ccc(C(F)(F)F)cc5)n4)c3)C=[N+]1[B-]2(F)F		Drug uptake [12]: Active
CC[C@@H]1/C=C/C=C/C[C@H](C)[C@@H](O)[C@](C)(O)C(=O)[C@H](C)[C@@H](O)[C@H](C)C(=O)[C@H](C)[C@@H](O)[C@H](C)/C=C/C(=O)O[C@H]2[C@@H](C)[C@@H](CC1)O[C@@]1(CC[C@@H](C)[C@@H](C[C@@H](C)O)O1)[C@@H]2C		pIC50 [9]: 5.28; pIC50 [10]: > 7.00; inhibition [13]: Active
Nc1cnn(Cn2ccc(C(=O)Nc3ccc(Br)cc3)n2)c1	4.70	
O=C(Nc1ccc(Br)cc1)c1ccn(Cn2cccn2)n1	4.18	
O=C(Nc1ccccc1)c1ccn(Cn2cc([N+](=O)[O-])cn2)n1	< 4.00	
O=C(Cc1ccccc1)Nc1cnn(Cn2ccc(C(=O)Nc3ccc(C(F)(F)F)cc3)n2)c1	5.85	
O=C(Nc1ccc(Br)cc1)c1ccn(Cn2cnc([N+](=O)[O-])c2)n1	4.24	
CC(=O)Nc1cnn(Cn2ccc(C(=O)Nc3ccc(Br)cc3)n2)c1	4.85	
CCCC(=O)Nc1cnn(Cn2ccc(C(=O)Nc3ccc(C(F)(F)F)cc3)n2)c1	5.74	
C#CCCCC1(CCC(=O)Nc2cnn(Cn3ccc(C(=O)Nc4ccc(C(F)(F)F)cc4)n3)c2)N=N1		Activity [6]: Active

From ChEMBL document CHEMBL4808255, “Design, synthesis, and target identification of new hypoxia-inducible factor 1 (HIF-1) inhibitors containing 1-alkyl-1H-pyrazole-3-carboxamide moiety” (Bioorg Med Chem, 2021)
